Measured values collected from several papers.
Lines come from different studies, so protocols differ.

| Compound | tested on | assay | test system | conditions | quantity | result |
| --- | --- | --- | --- | --- | --- | --- |
| C[C@]12CC[C@H]3[C@@H](CC=C4CC(O)CC[C@@]43CO)[C@@H]1CCC2O (stereo partly shown) |  | metabolic stability | rat, liver microsomes |  | half-life | 19.9 min |
| CN1CC[C@H]2c3nc4ccc(Cl)cc4c(=O)n3CC[C@H]21 (racemic) | SH-SY5Y | cell growth or viability, ATP luminescence |  |  | CC50 | > 20 µM |
| COCC1=N[C@@]2(O)[C@H](C(=O)N(C)OC)[C@@H](c3ccccc3)[C@]3(c4ccc(OC)cc4)Oc4cc(OC)cc(OC)c4[C@]23N1 |  | metabolic stability | male Sprague-Dawley rat, liver microsomes | 1 µM, pH 7.4 | half-life | 74.7 min |
| CNC(=O)c1ccc(-c2cnn3ccc(C(=O)N(C)c4ccc(Cl)c(C(=O)O)c4)cc23)cc1 |  |  | female C57BL/6 mouse, plasma | oral, 10 mg/kg/day | AUC | 34 ng·h/mL |
| NCCNC(=O)O[C@H]1CCC[C@@]2(C1)OOC1(O2)C2CC3CC(C2)CC1C3 (stereo partly shown) |  |  | male CD-1 mouse, plasma | intravenous, 3 mg/kg | AUC(0-inf) | 757 ng·h/mL |
| COc1cc(Cl)cc2c(=O)n3c(nc12)[C@@H]1CCCN(C)[C@@H]1CC3 (racemic) | SH-SY5Y | cell growth or viability, ATP luminescence |  | 72 h | CC50 | > 20 µM |
| CC(C)C[C@H](NC(=O)[C@H](Cc1ccccc1)NC(=O)[C@H](Cc1ccccc1)NC(=O)Cc1ccc(-c2ccccc2)cc1)C(=O)N[C@@H](CCCCN)C(=O)N[C@@H](CCCNC(=N)N)C(=O)N[C@H](C(=O)N[C@@H](Cc1c[nH]c2ccccc12)C(=O)N[C@@H](CCCCN)C(=O)N[C@@H](CCCNC(=N)N)C(=O)O)C(C)C |  | metabolic stability | rat, liver microsomes | 1 µM | half-life | 5.12 min |
| CN1CCN(S(=O)(=O)c2cc([N+](=O)[O-])ccc2N(CCOS(C)(=O)=O)CCOS(C)(=O)=O)CC1 |  |  | female SCID mouse, plasma | intraperitoneal, 5 mg/kg | AUC(0-inf) | 0.5 µM·h |
| CNC(=O)c1ccc(-c2cnn3ccc(C(=O)N(C)c4ccc(Cl)c(C(=O)OC)c4)cc23)cc1 |  |  | female C57BL/6 mouse, plasma | oral, 10 mg/kg/day | AUC | 9.1 ng·h/mL |
| C[C@]12CC[C@H]3[C@@H](CCC4=CC(=O)CC[C@@]43C)[C@@H]1CC[C@@H]2O |  | metabolic stability | Sprague-Dawley rat, hepatocytes | 1 µM | half-life | 2.92 min |
| CONC(=O)[C@H]1[C@@H](O)[C@@]2(O)c3c(OC)cc(OC)cc3O[C@@]2(c2ccc(OC)cc2)[C@@H]1c1ccccc1 |  | metabolic stability | rat, liver microsomes |  | half-life | 58.3 min |
| C=CS(=O)(=O)c1ccc(Nc2nc(OCC3CCCCC3)c3nc[nH]c3n2)cc1 |  |  | male BALB/c mouse, plasma | intraperitoneal, 20 mg/kg, single dose | AUC(0-t) | 137 ng·h/mL |
| Cn1nccc1[C@]1(CNC(=O)c2ccc(F)c(F)c2-c2ccc(C(F)(F)F)cc2)NC(=O)NC1=O |  |  | male C57BL/6 mouse, plasma | oral, 1 mg/kg | bioavailability | 132% |
